Experimental data as given in ChEMBL document CHEMBL1255429, “Efflux pumps are involved in the defense of Gram-negative bacteria against the natural products isobavachalcone and diospyrone” (2010).
Converted amounts (≈) assume the structure as drawn.

Columns and labels:
Format in all cases: functional
Pseudomonas aeruginosa [1] = test: Antimicrobial activity against Pseudomonas aeruginosa PA124 after 18 hrs by rapid INT colorimetric assay in presence of efflux pump inhibitor phenylalanine arginine; settings: PA124, 18 h
Klebsiella aerogenes [2] = test: Antimicrobial activity against Enterobacter aerogenes EA3 after 18 hrs by rapid INT colorimetric assay; settings: EA3, 18 h
How it was run: (§1)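 Strains precultured overnight on Mueller-Hinton agar. Sample dissolved in DMSO-MHB, twofold serial dilutions in MHB, inoculum 1.5 × 10^6 CFU/ml; final DMSO below 2.5%. Incubated 37°C 18 h, then 0.2 mg/ml INT added, 30 min at 37°C. MIC = lowest concentration preventing yellow-to-pink change (complete growth inhibition). DMSO-only wells as negative control.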

Klebsiella aerogenes [3] = test: Antimicrobial activity against Enterobacter aerogenes EA5 after 18 hrs by rapid INT colorimetric assay in presence of efflux pump inhibitor phenylalanine arginine; settings: EA5, 18 h
Escherichia coli [4] = test: Antimicrobial activity against tetracycline-resistant Escherichia coli AG102 after 18 hrs by rapid INT colorimetric assay in presence of efflux pump inhibitor phenylalanine arginine; settings: AG102, 18 h
How it was run: (§2)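 Broth microdilution MIC in Mueller-Hinton broth with PAßN at a final 20 μg/ml throughout. Twofold dilutions of sample from DMSO-MHB stock; inoculum 1.5 × 10^6 CFU/ml; 18 h at 37°C, final DMSO <2.5%. Growth read by INT (0.2 mg/ml, 30 min, 37°C). MIC taken as lowest concentration with no pink colour.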

Klebsiella aerogenes [5] = test: Antimicrobial activity against Enterobacter aerogenes EA298 after 18 hrs by rapid INT colorimetric assay in presence of efflux pump inhibitor phenylalanine arginine; settings: EA298, 18 h
Escherichia coli [6] = test: Antimicrobial activity against Escherichia coli AG100 after 18 hrs by rapid INT colorimetric assay in presence of efflux pump inhibitor phenylalanine arginine; settings: AG100, 18 h
Klebsiella aerogenes [7] = test: Antimicrobial activity against Enterobacter aerogenes EA289 after 18 hrs by rapid INT colorimetric assay; settings: EA289, 18 h; how it was run: as §1
Escherichia coli [8] = test: Antimicrobial activity against Escherichia coli AG100A after 18 hrs by rapid INT colorimetric assay
How it was run: (§3)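 Strains precultured overnight on Mueller-Hinton agar. Samples dissolved in DMSO-MHB, serially diluted twofold in MHB, inoculum 1.5 × 10^6 CFU/ml in MHB added; 37°C, 18 h; final DMSO <2.5%. 0.2 mg/ml INT then added, 30 min at 37°C. MIC = lowest concentration preventing yellow-to-pink reduction, i.e. complete growth inhibition.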

Enterobacter cloacae [9] = test: Antimicrobial activity against Enterobacter cloacae Ec1194 after 18 hrs by rapid INT colorimetric assay; settings: Ec1194, 18 h; how it was run: as §1
Klebsiella aerogenes [10] = test: Antimicrobial activity against Enterobacter aerogenes EA-CM64 after 18 hrs by rapid INT colorimetric assay; settings: EA-CM64, 18 h; how it was run: as §3
Klebsiella aerogenes [11] = test: Antimicrobial activity against Enterobacter aerogenes EA27 after 18 hrs by rapid INT colorimetric assay; settings: EA27, 18 h; how it was run: as §1
Klebsiella aerogenes [12] = test: Antimicrobial activity against Enterobacter aerogenes EA298 after 18 hrs by rapid INT colorimetric assay; settings: EA298, 18 h; how it was run: as §3
Klebsiella pneumoniae [13] = test: Antimicrobial activity against Klebsiella pneumoniae ATCC 11296 after 18 hrs by rapid INT colorimetric assay; settings: ATCC 11296, 18 h; how it was run: as §3
Klebsiella pneumoniae [14] = test: Antimicrobial activity against Klebsiella pneumoniae KP55 after 18 hrs by rapid INT colorimetric assay; settings: KP55, 18 h; how it was run: as §1
Klebsiella aerogenes [15] = test: Antimicrobial activity against Enterobacter aerogenes ATCC 13048 after 18 hrs by rapid INT colorimetric assay; settings: ATCC 13048, 18 h; how it was run: as §1
Enterobacter cloacae [16] = test: Antimicrobial activity against Enterobacter cloacae Ec07769 after 18 hrs by rapid INT colorimetric assay in presence of efflux pump inhibitor phenylalanine arginine; settings: Ec07769, 18 h
Escherichia coli [17] = test: Antimicrobial activity against tetracycline-resistant Escherichia coli AG100A after 18 hrs by rapid INT colorimetric assay; how it was run: as §3
Klebsiella pneumoniae [18] = test: Antimicrobial activity against Klebsiella pneumoniae ATCC 11296 after 18 hrs by rapid INT colorimetric assay in presence of efflux pump inhibitor phenylalanine arginine; settings: ATCC 11296, 18 h
Escherichia coli [19] = test: Antimicrobial activity against Escherichia coli ATCC 10536 after 18 hrs by rapid INT colorimetric assay; settings: ATCC 10536, 18 h; how it was run: as §1
Klebsiella pneumoniae [20] = test: Antimicrobial activity against Klebsiella pneumoniae KP63 after 18 hrs by rapid INT colorimetric assay in presence of efflux pump inhibitor phenylalanine arginine; settings: KP63, 18 h
Klebsiella aerogenes [21] = test: Antimicrobial activity against Enterobacter aerogenes EA5 after 18 hrs by rapid INT colorimetric assay; settings: EA5, 18 h; how it was run: as §1
Klebsiella aerogenes [22] = test: Antimicrobial activity against Enterobacter aerogenes EA289 after 18 hrs by rapid INT colorimetric assay in presence of efflux pump inhibitor phenylalanine arginine; settings: EA289, 18 h
Klebsiella pneumoniae [23] = test: Antimicrobial activity against Klebsiella pneumoniae KP55 after 18 hrs by rapid INT colorimetric assay in presence of efflux pump inhibitor phenylalanine arginine; settings: KP55, 18 h
Escherichia coli [24] = test: Antimicrobial activity against Escherichia coli ATCC 8739 after 18 hrs by rapid INT colorimetric assay in presence of efflux pump inhibitor phenylalanine arginine; settings: ATCC 8739, 18 h; how it was run: as §2
Escherichia coli [25] = test: Antimicrobial activity against Escherichia coli ATCC 8739 after 18 hrs by rapid INT colorimetric assay; settings: ATCC 8739, 18 h; how it was run: as §3
Klebsiella aerogenes [26] = test: Antimicrobial activity against Enterobacter aerogenes EA294 after 18 hrs by rapid INT colorimetric assay in presence of efflux pump inhibitor phenylalanine arginine; settings: EA294, 18 h
Enterobacter cloacae [27] = test: Antimicrobial activity against Enterobacter cloacae Ec07769 after 18 hrs by rapid INT colorimetric assay; settings: Ec07769, 18 h; how it was run: as §1
Enterobacter cloacae [28] = test: Antimicrobial activity against Enterobacter cloacae Ec1194 after 18 hrs by rapid INT colorimetric assay in presence of efflux pump inhibitor phenylalanine arginine; settings: Ec1194, 18 h; how it was run: as §2
Pseudomonas aeruginosa [29] = test: Antimicrobial activity against Pseudomonas aeruginosa PA124 after 18 hrs by rapid INT colorimetric assay; settings: PA124, 18 h; how it was run: as §3
Escherichia coli [30] = test: Antimicrobial activity against Escherichia coli AG100 after 18 hrs by rapid INT colorimetric assay; settings: AG100, 18 h; how it was run: as §3
Klebsiella aerogenes [31] = test: Antimicrobial activity against Enterobacter aerogenes ATCC 13048 after 18 hrs by rapid INT colorimetric assay in presence of efflux pump inhibitor phenylalanine arginine; settings: ATCC 13048, 18 h
Klebsiella aerogenes [32] = test: Antimicrobial activity against Enterobacter aerogenes EA294 after 18 hrs by rapid INT colorimetric assay; settings: EA294, 18 h; how it was run: as §3
Klebsiella aerogenes [33] = test: Antimicrobial activity against Enterobacter aerogenes EA-CM64 after 18 hrs by rapid INT colorimetric assay in presence of efflux pump inhibitor phenylalanine arginine; settings: EA-CM64, 18 h
Klebsiella aerogenes [34] = test: Antimicrobial activity against Enterobacter aerogenes EA3 after 18 hrs by rapid INT colorimetric assay in presence of efflux pump inhibitor phenylalanine arginine; settings: EA3, 18 h
Pseudomonas aeruginosa [35] = test: Antimicrobial activity against Pseudomonas aeruginosa PAO1 after 18 hrs by rapid INT colorimetric assay; settings: PAO1, 18 h; how it was run: as §3
Escherichia coli [36] = test: Antimicrobial activity against Escherichia coli ATCC 10536 after 18 hrs by rapid INT colorimetric assay in presence of efflux pump inhibitor phenylalanine arginine beta-naphthylamide; settings: ATCC 10536, 18 h; how it was run: as §2
Escherichia coli [37] = test: Antimicrobial activity against Escherichia coli AG100A after 18 hrs by rapid INT colorimetric assay in presence of efflux pump inhibitor phenylalanine arginine
Klebsiella aerogenes [38] = test: Antimicrobial activity against Enterobacter aerogenes EA27 after 18 hrs by rapid INT colorimetric assay in presence of efflux pump inhibitor phenylalanine arginine; settings: EA27, 18 h
Pseudomonas aeruginosa [39] = test: Antimicrobial activity against Pseudomonas aeruginosa PAO1 after 18 hrs by rapid INT colorimetric assay in presence of efflux pump inhibitor phenylalanine arginine; settings: PAO1, 18 h
Escherichia coli [40] = test: Antimicrobial activity against tetracycline-resistant Escherichia coli AG102 after 18 hrs by rapid INT colorimetric assay; settings: AG102, 18 h; how it was run: as §3
Escherichia coli [41] = test: Antimicrobial activity against tetracycline-resistant Escherichia coli AG100A after 18 hrs by rapid INT colorimetric assay in presence of efflux pump inhibitor phenylalanine arginine; how it was run: as §2
Klebsiella pneumoniae [42] = test: Antimicrobial activity against Klebsiella pneumoniae KP63 after 18 hrs by rapid INT colorimetric assay; settings: KP63, 18 h; how it was run: as §1

Compound: CC(C)=CCc1c(O)ccc(C(=O)/C=C/c2ccc(O)cc2)c1O [ISOBAVACHALCONE]
- MIC (Pseudomonas aeruginosa [1]): 4 µg/mL
- MIC (Klebsiella aerogenes [2]): 128 µg/mL (≈ 395 µM)
- MIC (Klebsiella aerogenes [3]): 16 µg/mL
- MIC (Escherichia coli [4]): 8 µg/mL
- MIC (Klebsiella aerogenes [5]): 0.5 µg/mL
- MIC (Escherichia coli [6]): 0.5 µg/mL
- MIC (Klebsiella aerogenes [7]): 256 µg/mL (≈ 789 µM)
- MIC (Escherichia coli [8]): 16 µg/mL (≈ 49.3 µM)
- MIC (Enterobacter cloacae [9]): 64 µg/mL (≈ 197 µM)
- MIC (Klebsiella aerogenes [10]): > 256 µg/mL
- MIC (Klebsiella aerogenes [11]): 256 µg/mL (≈ 789 µM)
- MIC (Klebsiella aerogenes [12]): 8 µg/mL (≈ 24.7 µM)
- MIC (Klebsiella pneumoniae [13]): 32 µg/mL (≈ 98.7 µM)
- MIC (Klebsiella pneumoniae [14]): 32 µg/mL (≈ 98.7 µM)
- MIC (Klebsiella aerogenes [15]): 256 µg/mL (≈ 789 µM)
- MIC (Enterobacter cloacae [16]): 8 µg/mL
- MIC (Escherichia coli [17]): 64 µg/mL (≈ 197 µM)
- MIC (Klebsiella pneumoniae [18]): 4 µg/mL
- MIC (Escherichia coli [19]): 128 µg/mL (≈ 395 µM)
- MIC (Klebsiella pneumoniae [20]): 0.5 µg/mL
- MIC (Klebsiella aerogenes [21]): 64 µg/mL (≈ 197 µM)
- MIC (Klebsiella aerogenes [22]): 16 µg/mL
- MIC (Klebsiella pneumoniae [23]): 4 µg/mL
- MIC (Escherichia coli [24]): 8 µg/mL
- MIC (Escherichia coli [25]): 256 µg/mL (≈ 789 µM)
- MIC (Klebsiella aerogenes [26]): 0.5 µg/mL
- MIC (Enterobacter cloacae [27]): 128 µg/mL (≈ 395 µM)
- MIC (Enterobacter cloacae [28]): 1 µg/mL
- MIC (Pseudomonas aeruginosa [29]): 64 µg/mL (≈ 197 µM)
- MIC (Escherichia coli [30]): 64 µg/mL (≈ 197 µM)
- MIC (Klebsiella aerogenes [31]): 16 µg/mL
- MIC (Klebsiella aerogenes [32]): 32 µg/mL (≈ 98.7 µM)
- MIC (Klebsiella aerogenes [33]): 256 µg/mL
- MIC (Klebsiella aerogenes [34]): 32 µg/mL
- MIC (Pseudomonas aeruginosa [35]): 64 µg/mL (≈ 197 µM)
- MIC (Escherichia coli [36]): 2 µg/mL
- MIC (Escherichia coli [37]): 0.25 µg/mL
- MIC (Klebsiella aerogenes [38]): 8 µg/mL
- MIC (Pseudomonas aeruginosa [39]): 16 µg/mL
- MIC (Escherichia coli [40]): 64 µg/mL (≈ 197 µM)
- MIC (Escherichia coli [41]): 8 µg/mL
- MIC (Klebsiella pneumoniae [42]): 16 µg/mL (≈ 49.3 µM)
